According to PMC7729281 (Biochemistry, 2020):
Where “and” joins values, the source holds several entries; their conditions need not be identical. Equal values may be shown once.

What was measured:
h15-LOX-1 = target: T1, h15-LOX-1 (Homo sapiens, UniProt P16050); test: Steady-state kinetics of h15-LOX-1
T1 sequence (P16050 1-662): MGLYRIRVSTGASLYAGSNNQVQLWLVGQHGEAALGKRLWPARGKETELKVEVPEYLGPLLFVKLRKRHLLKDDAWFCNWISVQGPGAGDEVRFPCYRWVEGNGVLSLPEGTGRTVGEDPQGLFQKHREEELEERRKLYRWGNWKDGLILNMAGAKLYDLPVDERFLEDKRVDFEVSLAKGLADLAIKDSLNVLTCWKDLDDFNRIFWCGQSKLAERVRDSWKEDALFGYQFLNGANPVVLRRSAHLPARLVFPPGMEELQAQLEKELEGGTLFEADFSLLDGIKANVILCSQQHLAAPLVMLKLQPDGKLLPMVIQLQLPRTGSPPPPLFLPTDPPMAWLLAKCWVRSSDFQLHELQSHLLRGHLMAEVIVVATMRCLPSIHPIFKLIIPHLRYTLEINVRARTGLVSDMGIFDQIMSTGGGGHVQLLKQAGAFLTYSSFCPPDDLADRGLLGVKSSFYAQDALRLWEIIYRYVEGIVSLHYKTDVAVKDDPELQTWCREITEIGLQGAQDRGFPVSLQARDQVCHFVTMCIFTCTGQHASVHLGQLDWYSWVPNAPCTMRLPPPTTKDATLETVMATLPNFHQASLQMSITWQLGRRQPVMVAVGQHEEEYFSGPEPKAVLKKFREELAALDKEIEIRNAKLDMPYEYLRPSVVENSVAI

h12-LOX [1] = target: T2, h12-LOX (Homo sapiens, UniProt P18054); test: Steady-state kinetics of h12-LOX
T2 sequence (P18054 1-663): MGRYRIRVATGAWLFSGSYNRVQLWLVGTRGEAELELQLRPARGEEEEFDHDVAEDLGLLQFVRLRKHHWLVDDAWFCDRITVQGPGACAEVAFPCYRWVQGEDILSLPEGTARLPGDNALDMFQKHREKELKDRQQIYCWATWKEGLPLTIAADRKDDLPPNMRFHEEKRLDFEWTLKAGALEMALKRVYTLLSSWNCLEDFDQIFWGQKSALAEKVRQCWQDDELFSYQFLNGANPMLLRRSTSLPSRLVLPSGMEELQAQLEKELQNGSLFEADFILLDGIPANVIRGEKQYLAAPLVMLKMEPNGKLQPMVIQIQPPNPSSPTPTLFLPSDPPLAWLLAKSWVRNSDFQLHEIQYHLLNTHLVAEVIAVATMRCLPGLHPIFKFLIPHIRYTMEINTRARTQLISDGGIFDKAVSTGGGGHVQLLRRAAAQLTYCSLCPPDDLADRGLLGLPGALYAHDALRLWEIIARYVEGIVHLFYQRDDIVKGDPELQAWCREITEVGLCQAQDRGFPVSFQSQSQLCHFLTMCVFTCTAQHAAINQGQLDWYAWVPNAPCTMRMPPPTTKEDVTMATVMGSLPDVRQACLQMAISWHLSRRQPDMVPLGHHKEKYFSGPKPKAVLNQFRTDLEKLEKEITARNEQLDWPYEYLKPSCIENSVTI

h12-LOX [2] = target: T2, h12-LOX; test: Product analysis of h12-LOX reactions; type: biochemical; conditions: h12-LOX + 1 μM 14S-HpDHA, 60 min, pH 8.0, ambient O2
In short: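 h15-LOX-1 (0.125 μM, pH 7.5) or h12-LOX (0.300 μM, pH 8.0) was reacted in 25 mM HEPES at room temperature under ambient O2. Substrates were 10 μM DHA for 1 min (monitored at 234 nm) or 1 μM 14S-HpDHA for 20 min (h15-LOX-1) or 1 h (h12-LOX) (monitored at 270 nm). Reactions were quenched with acetic acid, spiked with d5-maresin-1, extracted into DCM and background-subtracted against a no-enzyme control. Split samples were run with or without trimethyl phosphite reduction. Products were identified by C18 LC-MS/MS (qTOF), N = 3.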

h15-LOX-2 = target: T3, h15-LOX-2 (Homo sapiens, UniProt O15296); test: Steady-state kinetics of h15-LOX-2 with 14S-HpDHA; type: biochemical; conditions: various 14S-HpDHA concentrations
T3 sequence (O15296 1-676): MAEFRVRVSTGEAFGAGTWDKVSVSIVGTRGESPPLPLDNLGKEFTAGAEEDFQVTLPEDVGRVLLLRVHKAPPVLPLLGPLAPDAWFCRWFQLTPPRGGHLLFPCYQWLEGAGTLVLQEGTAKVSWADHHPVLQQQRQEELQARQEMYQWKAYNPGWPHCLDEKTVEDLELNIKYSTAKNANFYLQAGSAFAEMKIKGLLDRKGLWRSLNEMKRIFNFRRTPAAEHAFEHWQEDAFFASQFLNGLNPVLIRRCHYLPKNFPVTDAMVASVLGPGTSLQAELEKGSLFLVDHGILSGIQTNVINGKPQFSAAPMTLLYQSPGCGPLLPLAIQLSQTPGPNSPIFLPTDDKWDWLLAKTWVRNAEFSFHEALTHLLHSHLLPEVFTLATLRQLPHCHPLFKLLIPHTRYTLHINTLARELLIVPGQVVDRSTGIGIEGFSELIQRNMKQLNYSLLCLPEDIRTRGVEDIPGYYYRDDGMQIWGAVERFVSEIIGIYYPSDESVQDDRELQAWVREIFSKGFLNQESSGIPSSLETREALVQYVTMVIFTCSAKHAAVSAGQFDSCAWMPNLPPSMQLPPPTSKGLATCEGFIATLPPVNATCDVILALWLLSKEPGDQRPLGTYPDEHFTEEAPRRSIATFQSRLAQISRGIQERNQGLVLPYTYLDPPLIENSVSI
In short: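 Reactions were run in a quartz cuvette containing 2 mL of 25 mM HEPES, pH 7.5, at room temperature, with 14S-HpDHA at various concentrations. The 14S-HpDHA stock was quantified at 234 nm in methanol (ε 27 000 M−1 cm−1). Product formation was followed by absorbance at 270 nm (ε 37 000 M−1 cm−1), with triplicate reactions.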

human platelets = test: Collagen-stimulated platelet aggregation; type: cell-based; conditions: ≥1 μM, 10 min incubation, collagen 0.25 μg/mL
In short: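 Washed human platelets were isolated by serial centrifugation and resuspended in Tyrode's buffer at 3 × 10^8/mL. They were preincubated with test compound (1–10 μM) for 10 min at 37 °C, then stimulated with 0.25 μg/mL collagen while stirring at 1100 rpm. Maximum aggregation was read as the light-transmittance change, mean ± SEM of 3–5 independent experiments. Comparison versus vehicle used one-way ANOVA with Dunnett's test.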

[3] = h15-LOX-1 + substrate, 25 mM HEPES pH 7.5, RT
[4] = h12-LOX + substrate, 25 mM HEPES pH 8.0, RT

## CC/C=C\C/C=C\C[C@@H](/C=C/C=C\C/C=C\C/C=C\CCC(=O)O)OO [14S-HpDHA, 14S-hydroperoxy-4Z,7Z,10Z,12E,16Z,19Z-docosahexaenoic acid]
h15-LOX-1; h15-LOX-1
  kcat: 2.0 ± 0.04 s⁻¹ µM⁻¹
h15-LOX-1; h15-LOX-1 + 14S-HpDHA, B.F. = kcat/KM * % product
  13S,14S-epoxy-DHA biosynthetic flux: 0.078
h15-LOX-1; [3]
  Km: 18 ± 1 µM
  kcat: 2.0 ± 0.04 s⁻¹
h15-LOX-1; h15-LOX-1, kcat/KM of enzyme with DHA set to 1 (Table 5)
  fold difference of kcat/KM: −3.2
h15-LOX-1; substrate 14S-HpDHA
  kcat of h15-LOX-1 greater than that of h12-LOX: ~10 fold
h12-LOX [1]; h12-LOX + 14S-HpDHA
  fold difference of 13S,14S-epoxy-DHA biosynthetic flux: 1.0
h12-LOX [1]; h12-LOX + 14S-HpDHA, B.F. = kcat/KM * % product
  13S,14S-epoxy-DHA biosynthetic flux: 0.0018
h12-LOX [1]; [4]
  Km: 88 ± 16 µM
  kcat: 0.22 ± 0.02 s⁻¹
h12-LOX [1]; h12-LOX, 14S-HpDHA relative to DHA
  reduction of kcat: 60 fold
h12-LOX [1]; h12-LOX, kcat/KM of enzyme with DHA set to 1 (Table 5)
  fold difference of kcat/KM: −5880
h12-LOX [2]
  product profile: 7S,14S-EZE-diHpDHA: 12% and 12 ± 2%
  product profile: 13S,14S-epoxy-DHA (detected as 7S/R,14S-EEE-diHDHA): 76% and 76 ± 11%
  product profile: 14S,20-diHpDHA: 13% and 13 ± 9%
h15-LOX-2
  reaction with h15-LOX-2: not to react
Human platelets
  reduction in aggregation compared to vehicle control: > 90%
